Experimental data: ChEMBL document CHEMBL1150427, “Hybrids of 1-deoxynojirimycin and aryl-1,2,3-triazoles and biological studies related to angiogenesis” (Bioorg Med Chem, 2008)
Calls of active or inactive are those of the source. The rule behind the calls is not given here.

Assays:
[1] = test system: BAEC; experiment: Decrease in FITC-labeled phytohemagglutininin-L binding to BAEC at 50 uM after 24 hrs by flow cytometer; format: functional, cell-based; conditions: Bos taurus
In short: (§1)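 Cultured BAECs were exposed to compound (50 µM) for 24 h, harvested and washed in DPBS. About 5×10⁵ cells were incubated in DPBS/1% BSA with 2 µg/mL FITC-labelled Con A or L-PHA for 1 h at 4 °C, washed twice, and fluorescence histograms were recorded by FACS. Each experiment was done at least twice.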

[2] = test system: BAEC; experiment: Increase in FITC-labeled concanavalin A binding to BAEC at 50 uM after 24 hrs by flow cytometer; format: functional; conditions: Bos taurus; in short: as §1
[3] = test system: BAEC; experiment: Inhibition of angiogenesis in BAEC assessed as inhibition of endothelial tube formation at 0.2 mM after 24 hrs; format: functional; conditions: Bos taurus
In short: (§2)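 BAECs were pretreated with compound for 24 h, then resuspended at 3×10⁴ cells/0.1 ml in RPMI 1640 with 10 ng/ml bFGF plus compound; controls received bFGF alone. Cells were layered on polymerised growth-factor-reduced Matrigel and incubated for 8 h at 37 °C in 5% CO₂. Tubes were counted by light microscopy in at least five fields and averaged. Each compound was tested at least twice.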

[4] = (§3) Inhibition of Bacillus stearothermophilus alpha glucosidase; parameters: species or system Geobacillus stearothermophilus
[5] = test system: BAEC; experiment: Effect on cell cycle of BAEC assessed as induction of G1 phase arrest at 200 uM after 24 hrs by flow cytometer relative to control; format: functional, cell-based; conditions: Bos taurus
In short: (§4)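 BAECs were seeded overnight in RPMI 1640 with 10% FBS, then exposed to compound for 24 h with a DMSO control. Cells were trypsinised, washed in DPBS and fixed in 70% ethanol at −20 °C for at least 2 h. They were treated with 200 µg/ml RNase A at 25 °C for 30 min, then stained with 50 µg/ml propidium iodide at 4 °C for 30 min. DNA content of 10,000 nuclei was read by flow cytometry, and G0/G1, S and G2/M percentages were derived. Each experiment was run at least twice.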

[6] = test system: BAEC; experiment: Inhibition of ERK1/2 levels in BAEC at 200 uM after 24 hrs by Western blot; format: functional, cell-based; conditions: Bos taurus
In short: (§5)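 BAECs were treated at 0, 100 or 200 µM for 24 h, then lysed in RIPA buffer with protease inhibitors. Protein was quantified by micro-BCA. Lysates were separated by SDS–PAGE and transferred to PVDF, then probed overnight at 4 °C with antibodies to cyclin D1, ERK, phospho-ERK and β-actin (loading control). Detection used HRP secondaries and ECL. Experiments were repeated at least twice.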

[7] = test system: BAEC; experiment: Inhibition of cyclin D1 expression in BAEC at 200 uM after 24 hrs by Western blot; format: functional, cell-based; conditions: Bos taurus; in short: as §5
[8] = Cell cycle arrest in BAEC assessed as accumulation at G0/G1 phase at 200 uM after 24 hrs by flow cytometer relative to control; format: functional, cell-based; conditions: Bos taurus; in short: as §4
[9] = test system: BAEC; experiment: Inhibition of stress fiber assembly in BAEC by fluorescence staining with FITC phalloidin; format: functional, cell-based; conditions: Bos taurus
In short: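 BAECs were grown overnight on glass coverslips, then exposed to compound for 24 h. Cells were fixed in 4% paraformaldehyde, permeabilised with 0.1% Triton X-100 and blocked with 1% BSA. F-actin was stained with FITC-phalloidin (2 µg/ml, 30 min) and imaged by confocal microscopy at 40× oil. Experiments were repeated at least twice.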

[10] = species on record: Bos taurus; experiment: Inhibition of ERK1/2 phosphorylation in BAEC at 100 uM after 24 hrs by Western blot; in short: as §5
[11] = test system: BAEC; experiment: Inhibition of cyclin D1 expression in BAEC at 100 uM after 24 hrs by Western blot; format: functional, cell-based; conditions: Bos taurus; in short: as §5
[12] = Cell cycle arrest in BAEC assessed as accumulation at S phase at 200 uM after 24 hrs by flow cytometer relative to control; format: functional, cell-based; conditions: Bos taurus; in short: as §4
[13] = species on record: Bos taurus; experiment: Inhibition of ERK1/2 phosphorylation in BAEC at 200 uM after 24 hrs by Western blot; in short: as §5
[14] = test system: BAEC; experiment: Inhibition of ERK1/2 levels in BAEC at 100 uM after 24 hrs by Western blot; format: functional, cell-based; conditions: Bos taurus; in short: as §5
[15] = Cell cycle arrest in BAEC assessed as accumulation at G2/M phase at 200 uM after 24 hrs by flow cytometer relative to control; format: functional, cell-based; conditions: Bos taurus; in short: as §4
[16] = test system: BAEC; experiment: Inhibition of angiogenesis in BAEC assessed as inhibition of endothelial tube formation at 0.1 mM after 24 hrs; format: functional; conditions: Bos taurus; in short: as §2
[17] = Growth inhibition of BAEC after 48 hrs by MTT assay; parameters: species or system Bos taurus; conditions: cattle
In short: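 BAECs (3×10³ per well) were seeded overnight in RPMI 1640 with 10% FBS, then given compounds at 10⁻⁶–10⁻³ M for 48 h. MTT was added to a final 0.5 mg/mL for 3 h at 37 °C. Formazan was dissolved in DMSO and read at 570 nm. Samples were run in quadruplicate, with at least two independent experiments.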

[18] = test system: Geobacillus stearothermophilus; experiment: as §3

| SMILES | Activity [1] | Activity [2] | IC50 [4] [nM] | Activity [3] | other results |
| --- | --- | --- | --- | --- | --- |
| OC[C@@H]1[C@@H](O)[C@H](O)[C@@H](O)CN1CCCCOc1cccc(-c2cnn[nH]2)c1 | inactive | Active | 6070 | inactive | – |
| OC[C@H]1NC[C@H](O)[C@@H](O)[C@@H]1O [DUVOGLUSTAT] | inactive | Active | 1670 | inactive | Activity [17]: Not Active |
| COc1cccc(-c2cnn[nH]2)c1 | – | – | – | inactive | Activity [18]: inactive |

Further lines, with some results ahead:

| Activity [1] | Activity [2] | IC50 [4] [nM] | SMILES | Activity [3] | other results |
| --- | --- | --- | --- | --- | --- |
| inactive | Active | 1150 | OC[C@@H]1[C@@H](O)[C@H](O)[C@@H](O)CN1CCCCCCCCOc1cccc(-c2cnn[nH]2)c1 | Active | Activity [5]: Active; Activity [6]: inactive; Activity [7]: Active; Activity [8]: 87.6%; Activity [9]: Active; Activity [10]: inactive; Activity [11]: Active; Activity [12]: 3.9%; Activity [13]: inactive; Activity [14]: inactive; Activity [15]: 6.2%; Activity [16]: inactive |
| inactive | Active | 2410 | OC[C@@H]1[C@@H](O)[C@H](O)[C@@H](O)CN1CCCCCCOc1cccc(-c2cnn[nH]2)c1 | inactive | – |
